Measurements gathered from unrelated publications.
Lines come from different studies, so protocols differ.
Target: High affinity nerve growth factor receptor (NTRK1, Homo sapiens, UniProt P04629)

SMILES | observed | mode | method | concentration | inhibition [%]
CNC(=O)c1ccccc1Nc1cc(Nc2ccc(N3CCOCC3)cc2OC)ncc1C(F)(F)F | enzyme activity | inhibitor |  | 1 µM | > 50
CN1CC(Oc2cnc(C#N)cc2-c2ccn3nc(NC(=O)C4CC4)cc3c2)C1 | enzyme activity | inhibitor |  | 1 µM | 5
O=C(Nc1ccccc1)Nc1cccc(C(=O)Nc2ccc3[nH]ncc3c2)c1 | enzyme activity | inhibitor | FRET | 1 µM | 33.2
COc1cc(C)c(Sc2cnc(NC(=O)c3ccc(N4CCN(CCCCCCCNC(=O)COc5cccc6c5C(=O)N(C5CCC(=O)NC5=O)C6=O)CC4)cc3)s2)cc1C(=O)N1CCN(C(C)=O)CC1 (stereo not shown) | binding |  |  | 1 µM | > 90
CN(C)C1CCN(CC#Cc2nn(C3CCCC3)c3nc(NCc4ccccc4)ncc23)C1 (stereo not shown) | enzyme activity | inhibitor | FRET | 10 µM | 65
CNCc1ccc(-c2cc(-c3nc(-c4ccc(S(=O)(=O)C(C)C)cc4)cnc3N)on2)cc1 | enzyme activity | inhibitor |  | 0.4 µM | 13
O=C(Nc1cccc(C(=O)Nc2ccc3[nH]ncc3c2)c1)Nc1cccc(C(F)(F)F)c1 | enzyme activity | inhibitor | FRET | 1 µM | 67.4
CCN(CC)CCNC(=O)c1c(C)[nH]c(/C=C2\C(=O)Nc3ccc(F)cc32)c1C | enzyme activity | inhibitor |  | 0.3 µM | 91
CSc1nc(C)c(-c2ccnc(Nc3ccc(N4CCOCC4)cc3)c2)[nH]1 | cell-free assay | inhibitor |  | 10 µM | 10.1
COc1cc2nccc(Oc3ccc(NC(=O)c4c5n(n(-c6ccc(F)cc6)c4=O)CCCC5)cc3)c2cc1OC | enzyme activity | inhibitor |  | 0.1 µM | 63
Cc1ccc(Nc2nccc(N(C)c3ccc4c(C)n(C)nc4c3)n2)cc1S(N)(=O)=O | enzyme activity | inhibitor |  | 0.3 µM | 16
O=C(Nc1ccc(OC(F)(F)F)cc1)Nc1cccc(C(=O)Nc2ccc3[nH]ncc3c2)c1 | enzyme activity | inhibitor | FRET | 1 µM | 69.2
CC/C(=N\NC(=O)NCc1cccc(O)c1)c1ccc(O)c(C)c1O | enzyme activity | inhibitor |  | 0.1 µM | 3.3
O=C(Nc1ccc(C(F)(F)F)cc1)Nc1cccc(C(=O)Nc2ccc3[nH]ncc3c2)c1 | enzyme activity | inhibitor | FRET | 1 µM | 74
CNC(=O)c1cc(Oc2ccc(NC(=O)Nc3ccc(Cl)c(C(F)(F)F)c3)cc2)ccn1 | enzyme activity | inhibitor |  | 10 µM | 98
COc1cc2ncnc(Nc3ccc(Oc4ccccc4)c(C)c3C)c2cc1OC | enzyme activity | inhibitor |  | 1 µM | -1
